This note sets out measurements from ChEMBL document CHEMBL1135836, “Cyclodextrin-derived host molecules as reversal agents for the neuromuscular blocker rocuronium bromide: synthesis and structure-activity relationships” (J Med Chem, 2002).

Common to all, as to assay type: functional
For experiment [1], the system named is Felis catus. Description: Percentage of maximum change in blood pressure in anesthetized cat dosed at 0.2 umol/kg (by bolus injection). In outline: (§1)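 Anaesthetized cats, left for 1 h after surgery to stabilize. Tibialis anterior twitch was evoked via the sciatic nerve with supramaximal 0.25 ms pulses at 0.1 Hz. Rocuronium in phosphate buffer (pH 4) was infused continuously (10.24 ± 1.31 nmol kg-1 min-1). Increasing doses of agent in saline were then given as iv boluses while mean arterial blood pressure and heart rate were recorded; means of three independent experiments.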

Experiment [2] deals with Felis catus. The experiment in a line: Percentage of maximum change in blood pressure in anesthetized cat dosed at 0.4 umol/kg (by bolus injection). In outline: as §1
For experiment [3], the system named is Felis catus. Description: Percentage of maximum change in blood pressure in anesthetized cat dosed at 0.6 umol/kg (by bolus injection). An outline of the steps:
as §1

Experiment [4] deals with Felis catus. Description: Percentage of maximum change in blood pressure in anesthetized cat dosed at 0.8 umol/kg (by bolus injection). In outline:
as §1

The subject of experiment [5] is Felis catus. Description: % of maximum change of decrease in HR by vagal stimulation in anesthetized cat at 0.2umol/kg, by bolus injection.
The test system of experiment [6] is Felis catus. Description: % of maximum change of decrease in HR by vagal stimulation in anesthetized cat at 0.4umol/kg, by bolus injection.
Experiment [7] relates to Cavia porcellus. Description: In vivo reversal activity versus ~90% block by rocuronium in guinea pig. An outline of the steps: (§2)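 Male Dunkin-Hartley guinea pigs (600-900 g), anaesthetized ip with pentobarbitone 10 mg/kg plus urethane 1000 mg/kg, tracheotomized and ventilated. Continuous iv rocuronium infusion (~10 nmol kg-1 min-1) was raised to a steady 85-90% block. Increasing iv doses of agent were given cumulatively. ED50 = 50% recovery versus preblock twitch, by regression. Mean ± SEM of at least two experiments, or one.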

Experiment [8] relates to Felis catus. Description: Percentage of maximum change in blood pressure in anesthetized cat dosed at 1.0 umol/kg (by bolus injection). In outline:
as §1

Experiment [9] concerns Felis catus. The experiment in a line: Percentage of maximum change in blood pressure in anesthetized cat dosed at 1.2 umol/kg (by bolus injection). In outline:
as §1

Experiment [10] has as its system Felis catus. Description: Percentage of maximum change in blood pressure in anesthetized cat dosed at 1.4 umol/kg (by bolus injection). An outline of the steps:
as §1

Experiment [11] concerns Felis catus. The experiment in a line: Percentage of maximum change in blood pressure in anesthetized cat dosed at 1.6 umol/kg (by bolus injection). In outline: as §1
In experiment [12] the test system is Felis catus. Description: % of maximum change of increase in contraction of nictitating membrane in anesthetized cat at 0.2umol/kg, by bolus injection.
The test system of experiment [13] is Felis catus. The experiment in a line: % of maximum change of increase in contraction of nictitating membrane in anesthetized cat at 0.6umol/kg, by bolus injection.
The subject of experiment [14] is Felis catus. The experiment in a line: % of maximum change of increase in contraction of nictitating membrane in anesthetized cat at 0.8umol/kg, by bolus injection.
The test system of experiment [15] is Felis catus. Description: % of maximum change of increase in contraction of nictitating membrane in anesthetized cat at 1.0umol/kg, by bolus injection.
In experiment [16] the test system is Felis catus. The experiment in a line: % of maximum change of increase in contraction of nictitating membrane in anesthetized cat at 1.2umol/kg, by bolus injection.
Experiment [17] relates to Felis catus. Description: % of maximum change of increase in contraction of nictitating membrane in anesthetized cat at 1.4umol/kg, by bolus injection.
Experiment [18] has as its system Felis catus. Description: % of maximum change of increase in contraction of nictitating membrane in anesthetized cat at 1.6umol/kg, by bolus injection.
Experiment [19] deals with Felis catus. The experiment in a line: % of maximum change of increase in contraction of nictitating membrane in anesthetized cat at 1.8umol/kg, by bolus injection.
For experiment [20], the system named is Felis catus. The experiment in a line: % of maximum change of decrease in HR by vagal stimulation in anesthetized cat at 0.6umol/kg, by bolus injection.
For experiment [21], the system named is Felis catus. Description: % of maximum change of decrease in HR by vagal stimulation in anesthetized cat at 0.8umol/kg, by bolus injection.
For experiment [22], the system named is Felis catus. The experiment in a line: % of maximum change of decrease in HR by vagal stimulation in anesthetized cat at 1.0umol/kg, by bolus injection.
Experiment [23] has as its system Felis catus. The experiment in a line: % of maximum change of decrease in HR by vagal stimulation in anesthetized cat at 1.2umol/kg, by bolus injection.
Experiment [24] has as its system Felis catus. The experiment in a line: % of maximum change of decrease in HR by vagal stimulation in anesthetized cat at 1.4umol/kg, by bolus injection.
In experiment [25] the test system is Felis catus. Description: % of maximum change of decrease in HR by vagal stimulation in anesthetized cat at 1.6umol/kg, by bolus injection.
Experiment [26] concerns Felis catus. Description: % of maximum change of decrease in HR by vagal stimulation in anesthetized cat at 1.8umol/kg, by bolus injection.
The subject of experiment [27] is Felis catus. Description: Percentage of maximum change of heart rate in anesthetized cat at 0.2umol/kg, by bolus injection. In outline:
as §1

The subject of experiment [28] is Felis catus. The experiment in a line: Percentage of maximum change of heart rate in anesthetized cat at 0.6umol/kg, by bolus injection. An outline of the steps:
as §1

Experiment [29] concerns Felis catus. The experiment in a line: Percentage of maximum change of heart rate in anesthetized cat at 0.8umol/kg, by bolus injection. An outline of the steps:
as §1

In experiment [30] the test system is Felis catus. The experiment in a line: Percentage of maximum change of heart rate in anesthetized cat at 1.0umol/kg, by bolus injection. In outline: as §1
Experiment [31] relates to Felis catus. The experiment in a line: Percentage of maximum change of heart rate in anesthetized cat at 1.2umol/kg, by bolus injection. In outline:
as §1

Experiment [32] concerns Felis catus. Description: Percentage of maximum change of heart rate in anesthetized cat at 1.4umol/kg, by bolus injection. An outline of the steps: as §1
Experiment [33] concerns Felis catus. Description: Percentage of maximum change of heart rate in anesthetized cat at 1.6umol/kg, by bolus injection. In outline: as §1
Experiment [34] has as its system Felis catus. Description: Percentage of maximum change of heart rate in anesthetized cat at 1.8umol/kg, by bolus injection. An outline of the steps:
as §1

In experiment [35] the test system is Cavia porcellus. The experiment in a line: In vivo reversal activity versus ~90% block by rocuronium in guinea pig, expressed as % of maximum reversal at 0.3 umol/kg conc. An outline of the steps:
as §2

The species named for experiment [36] is Mus musculus. The experiment in a line: In vitro reversal activity versus ~90% block by rocuronium in isolated mouse hemidiaphragm, expressed as % of maximum reversal at 3.6 uM conc.
For experiment [37], the species on record is Mus musculus. The experiment in a line: In vitro reversal activity versus ~90% block by rocuronium in isolated mouse hemidiaphragm, expressed as effective conc.
The test system of experiment [38] is Felis catus. Description: Percentage of maximum change of heart rate in anesthetized cat at 0.4umol/kg, by bolus injection. In outline:
as §1

Experiment [39] concerns Felis catus. Description: Percentage of maximum change in blood pressure in anesthetized cat dosed at 1.8 umol/kg (by bolus injection). In outline:
as §1

The subject of experiment [40] is Felis catus. Description: % of maximum change of increase in contraction of nictitating membrane in anesthetized cat at 0.4umol/kg, by bolus injection.
Experiment [41] concerns Cavia porcellus. Description: In vivo reversal activity versus ~90% block by rocuronium in guinea pig, expressed as % of maximum reversal at 7.3 umol/kg conc. In outline: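 Male Dunkin-Hartley guinea pigs (600-900 g) anaesthetized ip with pentobarbitone 10 mg/kg plus urethane 1000 mg/kg, tracheotomized and artificially ventilated. Continuous iv rocuronium bromide infusion (~10 nmol kg-1 min-1) raised until steady-state twitch block of 85-90%. Increasing single iv doses of reversal agent given by a separate catheter. Max reversal is peak twitch recovery versus preblock height at highest dose tested; means ± SEM, n ≥ 2 or single experiment.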

The species entered for experiment [42] is Mus musculus. The experiment in a line: In vitro reversal activity versus ~90% block by rocuronium in isolated mouse hemidiaphragm, expressed as % of maximum reversal at 14.4 uM conc.

Structures are written as SMILES.

What is called ED50 is the dose that gives a 50% effect, or the effect in half of the subjects. For orientation: EC50 means the midpoint of the concentration-response curve. Regarding `O=C([O-])CCSCC1O[C@@H]2O[C@@H]3C(CSCCC(=O)[O-])O[C@H](O[C@@H]4C(CSCCC(=O)[O-])O[C@H](O[C@@H]5C(CSCCC(=O)[O-])O[C@H](O[C@@H]6C(CSCCC(=O)[O-])O[C@H](O[C@@H]7C(CSCCC(=O)[O-])O[C@H](O[C@@H]8C(CSCCC(=O)[O-])O[C@H](O[C@@H]9C(CSCCC(=O)[O-])O[C@H](O[C@H]1C(O)C2O)C(O)C9O)C(O)C8O)C(O)C7O)C(O)C6O)C(O)C5O)C(O)C4O)C(O)C3O.[Na+].[Na+].[Na+].[Na+].[Na+].[Na+].[Na+].[Na+]` (some centres undefined), the BP in experiment [1] is -7.3 mmHg; in experiment [2], -6.5 mmHg; in experiment [3], 3.5 mmHg; in [4], -3.3 mmHg; in [8] it was -3.2 mmHg; in experiment [9], -3.3 mmHg. Also, the BP in [10] is given as -3.3 mmHg; in experiment [11] it was -5 mmHg; in experiment [39], -5 mmHg. Moreover, the Decrease in experiment [5] is -2.9%; in [6], -6.7%; in [20] it was -6.7%; in experiment [21] it was 2.2%; in [22], 0%; in experiment [23] it was 0%. The Decrease in experiment [24] amounted to 0.7%; in experiment [25] it was 0%; in experiment [26] it was 11%. The ED50 in experiment [7] worked out at 0.03 µmol/kg. Also, the Max change is 0% in experiment [12]; 0% in experiment [13]; 3.7% in [14]; 8.7% in experiment [15]; 3.7% in experiment [16]; 3.7% in experiment [17]. Further, the Max change in experiment [18] came out at 3.7%; in [19], 12.5%; in experiment [40], 0%. In addition, the HR in [27] is -4.1%; in experiment [28], -7.5 beats min-1; in [29], -6.3 beats min-1; in experiment [30], -3.4 beats min-1; in experiment [31], -4 beats min-1; in experiment [32], -3.7 beats min-1. The HR in experiment [33] was -6.9 beats min-1; in [34] it was -14.3 beats min-1; in [38], -5.5 beats min-1. In addition, the values for the Max reversal in experiment [35] and in experiment [36] were 92.5% and 95.1%, respectively. In [37], the EC50 was determined as 1.2 µM.

Take `CNC(=O)CSCC1O[C@@H]2O[C@@H]3C(CSCC(=O)NC)O[C@H](O[C@@H]4C(CSCC(=O)NC)O[C@H](O[C@@H]5C(CSCC(=O)NC)O[C@H](O[C@@H]6C(CSCC(=O)NC)O[C@H](O[C@@H]7C(CSCC(=O)NC)O[C@H](O[C@@H]8C(CSCC(=O)NC)O[C@H](O[C@@H]9C(CSCC(=O)NC)O[C@H](O[C@H]1C(O)C2O)C(O)C9O)C(O)C8O)C(O)C7O)C(O)C6O)C(O)C5O)C(O)C4O)C(O)C3O` (some centres undefined): in [7], the 50% effective dose (ED50) was 1.54 µmol/kg. The Max reversal in experiment [41] came out at 102.2%; in experiment [42], 79.6%. In addition, in [37], the EC50 amounted to 6.4 µM.
